Experimental data published in ChEMBL document CHEMBL1141860, “Synthesis and monoamine transporter affinity of 3-aryl substituted trop-2-enes” (Bioorg Med Chem Lett, 2005).

What was measured:
[1] = molecular target: Sodium-dependent noradrenaline transporter (Homo sapiens, UniProt P23975); assay: Displacement of [3H]nisoxetine from human NET
Method in brief: (§1)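 Competitive radioligand binding at human transporters. The tritiated standard ligand matched each transporter: WIN-35,428 for DAT, citalopram for SERT, and nisoxetine for NET.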

[2] = molecular target: Monoamine transporters; serotonin & dopamine (Homo sapiens) (UniProt P31645+Q01959); assay: Selectivity for human DAT over human SERT; assay type: protein assay
Chain of Monoamine transporters; serotonin & dopamine (Homo sapiens) (P31645 whole entry, looked up): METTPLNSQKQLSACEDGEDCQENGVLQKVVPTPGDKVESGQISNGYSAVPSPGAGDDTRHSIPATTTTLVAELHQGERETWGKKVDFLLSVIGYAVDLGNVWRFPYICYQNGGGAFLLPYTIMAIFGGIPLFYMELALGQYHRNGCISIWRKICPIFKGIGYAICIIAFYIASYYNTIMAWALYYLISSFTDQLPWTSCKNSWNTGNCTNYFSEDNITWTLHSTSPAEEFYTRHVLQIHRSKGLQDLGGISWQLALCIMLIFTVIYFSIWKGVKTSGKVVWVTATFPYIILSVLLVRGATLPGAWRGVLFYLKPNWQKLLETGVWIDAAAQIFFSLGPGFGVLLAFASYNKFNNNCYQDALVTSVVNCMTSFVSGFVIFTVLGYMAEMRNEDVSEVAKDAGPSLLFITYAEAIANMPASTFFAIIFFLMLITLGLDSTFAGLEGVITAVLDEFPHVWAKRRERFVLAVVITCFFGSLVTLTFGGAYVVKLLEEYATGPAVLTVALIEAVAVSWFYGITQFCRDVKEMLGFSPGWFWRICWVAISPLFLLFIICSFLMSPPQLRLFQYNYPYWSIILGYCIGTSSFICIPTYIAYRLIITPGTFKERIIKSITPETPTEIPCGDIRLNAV
Chain of Monoamine transporters; serotonin & dopamine (Homo sapiens) (Q01959 whole entry, looked up): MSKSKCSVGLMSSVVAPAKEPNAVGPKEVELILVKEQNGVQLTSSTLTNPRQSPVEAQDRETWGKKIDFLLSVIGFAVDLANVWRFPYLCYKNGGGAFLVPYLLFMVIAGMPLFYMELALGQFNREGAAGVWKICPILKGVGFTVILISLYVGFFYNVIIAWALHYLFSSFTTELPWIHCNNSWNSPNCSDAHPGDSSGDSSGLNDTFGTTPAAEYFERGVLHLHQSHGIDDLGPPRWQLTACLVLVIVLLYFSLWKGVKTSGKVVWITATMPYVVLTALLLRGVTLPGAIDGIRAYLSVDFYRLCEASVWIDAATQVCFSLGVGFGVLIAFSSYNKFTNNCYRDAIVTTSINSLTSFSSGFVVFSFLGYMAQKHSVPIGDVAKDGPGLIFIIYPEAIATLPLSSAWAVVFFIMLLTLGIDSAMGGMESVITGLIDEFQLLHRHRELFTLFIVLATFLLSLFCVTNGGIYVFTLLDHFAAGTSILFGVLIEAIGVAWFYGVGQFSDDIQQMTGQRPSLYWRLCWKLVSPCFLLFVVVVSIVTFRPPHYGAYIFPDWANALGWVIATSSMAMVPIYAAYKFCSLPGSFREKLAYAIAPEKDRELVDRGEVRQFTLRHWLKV

[3] = molecular target: Sodium-dependent dopamine transporter (Homo sapiens, UniProt Q01959); assay: Displacement of [3H]WIN-35428 from human DAT
Chain of Sodium-dependent dopamine transporter (Q01959 whole entry): as the sequence (Q01959 whole entry, looked up) above

[4] = molecular target: Sodium-dependent serotonin transporter (Homo sapiens, UniProt P31645); assay: Displacement of [3H]Citalopram from human SERT; method in brief: as §1
Chain of Sodium-dependent serotonin transporter (P31645 whole entry): as the sequence (P31645 whole entry, looked up) above

[5] = molecular target: Serotonin and norepinephrine transporters (SERT/NET) (Homo sapiens) (UniProt P31645+P23975); assay: Selectivity for human SERT over human NET; assay type: protein assay
Chain of Serotonin and norepinephrine transporters (SERT/NET) (Homo sapiens) (P23975 whole entry, looked up): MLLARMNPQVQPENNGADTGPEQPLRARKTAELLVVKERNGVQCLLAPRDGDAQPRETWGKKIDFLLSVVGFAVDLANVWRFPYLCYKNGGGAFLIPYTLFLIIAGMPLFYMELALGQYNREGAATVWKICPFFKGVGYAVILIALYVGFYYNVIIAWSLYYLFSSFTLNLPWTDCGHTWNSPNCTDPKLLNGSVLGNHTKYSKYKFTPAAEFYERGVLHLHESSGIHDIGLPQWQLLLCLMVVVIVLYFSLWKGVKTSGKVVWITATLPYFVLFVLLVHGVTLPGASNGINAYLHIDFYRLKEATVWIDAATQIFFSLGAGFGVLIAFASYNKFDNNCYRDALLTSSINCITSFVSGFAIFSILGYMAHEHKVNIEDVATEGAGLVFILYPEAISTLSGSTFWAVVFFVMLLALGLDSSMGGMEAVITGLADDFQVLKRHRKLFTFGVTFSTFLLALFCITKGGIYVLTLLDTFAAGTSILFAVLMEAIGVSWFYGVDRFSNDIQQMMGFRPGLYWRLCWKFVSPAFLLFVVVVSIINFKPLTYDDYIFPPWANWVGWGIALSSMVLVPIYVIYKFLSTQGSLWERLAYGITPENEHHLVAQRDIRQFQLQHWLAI
Chain of Serotonin and norepinephrine transporters (SERT/NET) (Homo sapiens) (P31645 whole entry, looked up): as the sequence (P31645 whole entry, looked up) above

[6] = molecular target: Monoamine transporters; Norepinephrine & dopamine (Homo sapiens) (UniProt Q01959+P23975); assay: Selectivity for human DAT over human NET; assay type: protein assay
Chain of Monoamine transporters; Norepinephrine & dopamine (Homo sapiens) (P23975 whole entry, looked up): as the sequence (P23975 whole entry, looked up) above
Chain of Monoamine transporters; Norepinephrine & dopamine (Homo sapiens) (Q01959 whole entry, looked up): as the sequence (Q01959 whole entry, looked up) above

Chain of Sodium-dependent noradrenaline transporter (P23975 whole entry): as the sequence (P23975 whole entry, looked up) above

Structure (SMILES) | IC50 [1] | Ratio IC50 [2] | IC50 [3] | IC50 [4] | Ratio IC50 [5] | Ratio IC50 [6]
CN1C2C=C(C3c4ccccc4-c4ccccc43)CC1CC2 (centres undefined) | 82.7 µM | 13.6 | 9.35 µM | 0.69 µM | 0.0083 | 0.113
CN1C2CCC1CC(O)(c1cccc(-c3ccccc3)c1)C2 (centres undefined) | 41.5 µM | 5.81 | 21.9 µM | 3.77 µM | 0.091 | 0.53
CN1C2CCC1CC(O)(C1c3ccccc3-c3ccccc31)C2 (centres undefined) | 158 µM | 0.015 | 0.543 µM | 35.4 µM | 0.22 | 0.0034
CN1C2CCC1CC(O)(c1ccccc1-c1ccccc1)C2 (centres undefined) | 66.3 µM | 1.58 | 3.98 µM | 2.52 µM | 0.038 | 0.06
CN1C2C=C(c3ccccc3-c3ccccc3)CC1CC2 (centres undefined) | 6.43 µM | 5.4 |  | 1.71 µM | 0.27 | 1.44
CN1C2CCC1CC(O)(C1c3ccccc3-c3ccc(Br)cc31)C2 (centres undefined) | 62.6 µM | 6.5 | 16.8 µM | 2.57 µM | 0.041 | 0.27
C[N+]1(CCl)C2C=C(c3ccccc3-c3ccccc3)CC1CC2 (centres undefined) | 2.02 µM | 4.2 | 67 µM | 16.1 µM | 8 | 33.2
CN1C2C=C(c3c[nH]c4ccccc34)CC1CC2 (centres undefined) | 3.96 µM | 8.3 | 0.603 µM | 0.0726 µM | 0.018 | 0.15
CN1C2C=C(c3cccc(-c4ccccc4)c3)CC1CC2 (centres undefined) | 23 µM | 10.8 | 7.22 µM | 0.67 µM | 0.029 | 0.314
CN1C2C=C(c3ccc4c(c3)Cc3ccccc3-4)CC1CC2 (centres undefined) | 3.36 µM | 52.2 | 0.757 µM | 0.0145 µM | 0.0043 | 0.23
